The array DNA melting data of Ke et al. (doi:10.1101/2024.01.08.574731)

Experiments:
[1] = melting temperature; fluorescence melt of hairpins on a sequencing array, two-state fit, raised by 9.35 °C to match UV melts; details: sodium 0.088 M
Procedure, shortened: (§1)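 To match UV melts, fitted temperatures were raised by 9.35 °C. These fits were bootstrapped two-state models that gave melting temperature and folding enthalpy, combined by inverse variance over four replicates. The input was normalised Cy3 fluorescence of library hairpins with annealed Cy3 and quencher oligos on a sequenced MiSeq flow cell, imaged in 50 mM Na-HEPES pH 8.0, 25 mM NaCl in 2.5 °C steps up to 60 °C.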

[2] = folding enthalpy; higher = less favourable; fluorescence melt of hairpins on a sequencing array, two-state fit; details: sodium 0.088 M
Procedure, shortened: as §1

AACACGAAAGTGTT (((((....)))))
Tm [1]: 56.8 °C
folding enthalpy [2]: -18.9 kcal/mol

AACGGGAAACCGTT (((((....)))))
Tm [1]: 50.6 °C
folding enthalpy [2]: -18.5 kcal/mol

AACTCGAAAGAGTT (((((....)))))
Tm [1]: 50.7 °C
folding enthalpy [2]: -17.7 kcal/mol

AATTGGAAACAATT (((((....)))))
Tm [1]: 31.6 °C
folding enthalpy [2]: -11.3 kcal/mol

ACAATGAAAATTGT (((((....)))))
Tm [1]: 34.8 °C
folding enthalpy [2]: -11.1 kcal/mol

ACACAGAAATGTGT (((((....)))))
Tm [1]: 45.9 °C
folding enthalpy [2]: -14.7 kcal/mol

ACCAGGAAACTGGT (((((....)))))
Tm [1]: 49.2 °C
folding enthalpy [2]: -21.4 kcal/mol

ACCGTGAAAACGGT (((((....)))))
Tm [1]: 55.4 °C
folding enthalpy [2]: -17 kcal/mol

ACGGAGAAATCCGT (((((....)))))
Tm [1]: 49.2 °C
folding enthalpy [2]: -19 kcal/mol

ACTAGGAAACTAGT (((((....)))))
Tm [1]: 37.9 °C
folding enthalpy [2]: -13.9 kcal/mol

ACTCAGAAATGAGT (((((....)))))
Tm [1]: 36.7 °C
folding enthalpy [2]: -22 kcal/mol

ACTGGGAAACCAGT (((((....)))))
Tm [1]: 47.6 °C
folding enthalpy [2]: -15.9 kcal/mol

AGAAGCAGAAATGGTTCT ((((.((....)).))))
Tm [1]: 34.5 °C
folding enthalpy [2]: -27.4 kcal/mol

AGACAGAAATGTCT (((((....)))))
Tm [1]: 41.7 °C
folding enthalpy [2]: -15.8 kcal/mol

AGAGTGAAAACTCT (((((....)))))
Tm [1]: 40.8 °C
folding enthalpy [2]: -16.6 kcal/mol

AGATTGAAAAATCT (((((....)))))
Tm [1]: 28.9 °C
folding enthalpy [2]: -10.8 kcal/mol

AGCGTGAAAACGCT (((((....)))))
Tm [1]: 65.6 °C
folding enthalpy [2]: -18.5 kcal/mol

AGCTCGAAAGAGCT (((((....)))))
Tm [1]: 68.6 °C
folding enthalpy [2]: -20.8 kcal/mol

AGCTGGAAACAGCT (((((....)))))
Tm [1]: 54.3 °C
folding enthalpy [2]: -23.3 kcal/mol

AGGCTGAAAAGCCT (((((....)))))
Tm [1]: 62.6 °C
folding enthalpy [2]: -16.9 kcal/mol

AGGTGGAAACACCT (((((....)))))
Tm [1]: 52.6 °C
folding enthalpy [2]: -19.2 kcal/mol

AGTAACTGAAAAGTTACT (((((((....)))))))
Tm [1]: 51.6 °C
folding enthalpy [2]: -32.3 kcal/mol

AGTATGAAAATACT (((((....)))))
Tm [1]: 32 °C
folding enthalpy [2]: -15.2 kcal/mol

AGTCAGAAATGACT (((((....)))))
Tm [1]: 43.3 °C
folding enthalpy [2]: -18.9 kcal/mol

ATCATGAAAATGAT (((((....)))))
Tm [1]: 38.5 °C
folding enthalpy [2]: -13.8 kcal/mol

ATCCTGAAAAGGAT (((((....)))))
Tm [1]: 45.2 °C
folding enthalpy [2]: -18.9 kcal/mol

ATGACGAAAGTCAT (((((....)))))
Tm [1]: 56.8 °C
folding enthalpy [2]: -19.1 kcal/mol

ATGCTGAAAAGCAT (((((....)))))
Tm [1]: 50.8 °C
folding enthalpy [2]: -18.6 kcal/mol

ATGTGGAAACACAT (((((....)))))
Tm [1]: 46.1 °C
folding enthalpy [2]: -20.3 kcal/mol

CAACGGAAACGTTG (((((....)))))
Tm [1]: 52.6 °C
folding enthalpy [2]: -25.9 kcal/mol

CAAGCAGAAATGGTTG (((.((....)).)))
Tm [1]: 33.6 °C
folding enthalpy [2]: -19.3 kcal/mol

CAATCCGAAAGGCTTG (((.((....)).)))
Tm [1]: 34.7 °C
folding enthalpy [2]: -17 kcal/mol

CAATTGAAAAATTG (((((....)))))
Tm [1]: 35.6 °C
folding enthalpy [2]: -13.6 kcal/mol

CACAGGAAACTGTG (((((....)))))
Tm [1]: 50.2 °C
folding enthalpy [2]: -21 kcal/mol

CACCTGAAAAGGTG (((((....)))))
Tm [1]: 54.4 °C
folding enthalpy [2]: -23.8 kcal/mol

CACGTGAAAACGTG (((((....)))))
Tm [1]: 58.6 °C
folding enthalpy [2]: -24.9 kcal/mol

CACTTGAAAAAGTG (((((....)))))
Tm [1]: 43.6 °C
folding enthalpy [2]: -21.2 kcal/mol

CAGCAGAAATGCTG (((((....)))))
Tm [1]: 53 °C
folding enthalpy [2]: -25.6 kcal/mol

CAGGGGAAACCCTG (((((....)))))
Tm [1]: 52.5 °C
folding enthalpy [2]: -23.2 kcal/mol

CAGTGGAAACACTG (((((....)))))
Tm [1]: 51.7 °C
folding enthalpy [2]: -23 kcal/mol

CATATGAAAATATG (((((....)))))
Tm [1]: 32.2 °C
folding enthalpy [2]: -11.8 kcal/mol

CATGGGAAACCATG (((((....)))))
Tm [1]: 47.8 °C
folding enthalpy [2]: -22.3 kcal/mol

CATGTGAAAACATG (((((....)))))
Tm [1]: 47.2 °C
folding enthalpy [2]: -23.3 kcal/mol

CCAACGAAAGTTGG (((((....)))))
Tm [1]: 58 °C
folding enthalpy [2]: -25.4 kcal/mol

CCAGGGAAACCTGG (((((....)))))
Tm [1]: 53 °C
folding enthalpy [2]: -20.6 kcal/mol

CCCAGGAAACTGGG (((((....)))))
Tm [1]: 54.3 °C
folding enthalpy [2]: -20.4 kcal/mol

CCCATGAAAATGGG (((((....)))))
Tm [1]: 51.2 °C
folding enthalpy [2]: -20.9 kcal/mol

CCCCTGAAAAGGGG (((((....)))))
Tm [1]: 57.2 °C
folding enthalpy [2]: -25.4 kcal/mol
